High-throughput results (PubChem BioAssay)
A selection: hits, their analogues and other compounds. The true share with any hit is near 1.3%.
LANA-H2A inh: blockers of LANA interaction with H2A/H2B – biochemical, FP readout, HTS, primary screen | inhibition, % (no concentration beside the values) | hit rate 0.6% among 320,000 | AID 2629, 2010 | cell-free LANA-H2A/H2B peptide, fluorescence polarization | Protein LANA1 (Human herpesvirus 8 type P (isolate GK18)), Q9QR71; in the data active = inhibition mostly above about 10%, no sharp cut-off; inactive = mostly below about 6.7%
GSK3beta inhib: human GSK3beta kinase inhibitors, primary screen, biochemical, cell-free homogeneous, HTS; Glycogen synthase kinase-3 beta (Homo sapiens), P49841; GST-GSK3beta kinase, ADP-Glo luminescence, 60 min; active compounds read low; activity score (negative = inhibition), % at 10 µM; hit rate 0.038% among 300,000; AID 2097, 2009;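 active = more than half of replicate wells score below -50%, meaning over 50% inhibition versus plate controls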
Target sequence (P49841 whole entry, looked up): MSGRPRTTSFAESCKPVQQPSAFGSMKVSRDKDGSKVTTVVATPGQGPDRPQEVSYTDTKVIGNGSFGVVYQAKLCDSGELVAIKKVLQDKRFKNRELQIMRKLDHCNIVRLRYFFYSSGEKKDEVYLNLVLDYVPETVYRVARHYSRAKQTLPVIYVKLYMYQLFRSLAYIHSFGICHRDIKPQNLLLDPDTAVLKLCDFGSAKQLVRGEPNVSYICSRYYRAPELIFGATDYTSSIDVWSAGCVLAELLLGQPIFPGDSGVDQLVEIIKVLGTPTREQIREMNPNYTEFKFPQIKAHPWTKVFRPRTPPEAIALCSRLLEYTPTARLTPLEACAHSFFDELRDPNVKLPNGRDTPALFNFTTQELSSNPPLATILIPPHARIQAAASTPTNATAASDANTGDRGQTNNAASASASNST
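Assay system: GST-fused GSK3beta enzyme, cell-free / Medium: Tris pH 7.5 buffer with MgCl2, DTT, BSA, heparin / Also added: peptide substrate plus 25 µM ATP (final) / Compound: 10 µM single point / Timing: kinase reaction with compound 60 min at room temperature / Detection: ADP-Glo luminescence / Benchmarks: DMSO neutral wells and GW8510 at 20 µM as positive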
STK33 kinase inh: inhibitors of purified STK33 kinase, primary screen, biochemical, ADP-Glo luminescence, homogeneous, cell-free. MBP phosphorylation. inhibition, % at 10 µM. hit rate 0.073% among 320,000;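 active = inhibition at or above 25%, using the most active replicate where run in duplicate; inactive = inhibition below 25%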
GSK3A inh: blockers of GSK3A enzyme activity – biochemical, luminescence, cell-free homogeneous, HTS, primary screen | hit rate 0.1% among 320,000 | inhibition, % at 10 µM | GSK-3 alpha kinase, ADP-Glo luminescence, 60 min;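 active = more than half of replicates show inhibition above 20%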;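 also: GST-tagged GSK-3 alpha with peptide substrate and 25 µM ATP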
Lipid droplet: inhibitors of hepatocyte lipid droplet formation, primary screen, imaging, high-throughput imaging, BODIPY stain | AML12 mouse hepatocytes, oleate lipid droplets | inhibition, % at 6.5 µM | hit rate 0.4% among 240,000 | AID 1656, 2009;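 active = lipid droplet intensity inhibited by at least 50%, with more than 500 cells counted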
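Technique: fluorescence imaging, 20x objective, two fields per well / Assay system: AML12 hepatocytes (mouse) / Measure: % inhibition of lipid droplet signal / Doses: 6.5 µM single-point dosing / Incubation: overnight exposure / Reagent: 100 µM oleic acid challenge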
TAG inh: inhibitors of triacylglycerol accumulation, primary screen, cell-based, uHTS, fluorescence, H9c2. H9c2 cells, Nile Red lipid (TAG) fluorescence; cells loaded with 200 µM oleic acid. inhibition, % at 12.5 µM. hit rate 0.66% among 230,000. AID 651582, 2012;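 active = pattern-corrected inhibition of lipid staining of at least 50% with the nuclear-stain viability signal not falling by more than 50%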
Hits are given with their value; n = inactive; x = not tested or not shown; + = active, no number.

SMILES	LANA-H2A inh	GSK3beta inhib	STK33 kinase inh	GSK3A inh	Lipid droplet	TAG inh
C#CC[N+]1(CC#Cc2cccc(C)c2)CCCCC1	n	n	n	n	n	n
CC1CCN(C(=O)N[C@@H](Cc2ccccc2)C(=O)O)CC1	n	n	n	n	x	x
O=C(O)[C@H](Cc1ccccc1)NC(=O)N1CCC(Cc2ccccc2)CC1	18	n	n	n	n	n
OC(C#CCN1CCCC1)(c1ccccc1)c1cccnc1 (centres undefined)	27	n	n	n	n	n
COCCn1c(/C=C/c2ccccc2)nc2ccccc21	-127	n	n	n	n	n
O=C(CSc1nnc(-c2ccccc2Br)o1)N1CCOCC1	20.3	n	n	n	n	x
O=C(NC(=S)Nc1ccc([N+](=O)[O-])cc1)c1ccco1	x	x	x	x	x	n
O=C(Nc1ccc2c(c1)OCCO2)C1CCN(S(=O)(=O)c2cccs2)CC1	n	n	n	n	n	x
C#CCN(C[C@@H]1[C@@H](OC(=O)NCc2ccccc2F)[C@@H](OC(=O)NCc2ccccc2F)Cn2c(=O)n(CCCCCC)c(=O)n21)S(=O)(=O)c1ccc(C)cc1	x	x	x	x	x	n
O=S(=O)(C=C(c1ccccc1)c1ccccc1)c1ccccc1	15.4	n	n	n	x	n
CCn1cnc2cc(NCc3ccccc3Cl)ccc21	n	n	n	n	n	x
O=C(c1ccc(O)cc1)c1ccc(C(=O)c2ccc(O)cc2)cc1	13	n	n	n	n	n
OCCCn1c(C2CCCN2c2nc(-c3ccc(Cl)cc3)cs2)nc2cc(Cl)c(Cl)cc21 (centres undefined)	n	n	n	n	x	n
Cc1ccccc1Nc1nnc(SCc2cc([N+](=O)[O-])cc3c2OCOC3)s1	23.9	n	n	n	n	x
CC(C)C(=O)Nc1cccc(-c2cnc3ccccc3n2)c1	n	n	n	n	n	x
CN1CCN(C2=Nc3ccccc3Oc3ccc(Cl)cc32)CC1	14	n	n	n	n	n
COc1ccc(C)cc1NC(=O)c1cccc(C(=O)Nc2cc(C)ccc2OC)c1	n	n	n	n	n	n
CCn1cc(/C=C/C(=O)c2ccc(O)cc2)c(C)n1	n	n	44	n	n	n
COc1ccc(CN2CCN(C(=O)c3cccc(OC)c3OC)CC2)cc1OC	n	n	n	n	n	n
COc1cc(/C=C/C(=O)/C=C(O)/C=C/c2ccc(O)c(OC)c2)ccc1O	n	x	61	n	x	n
COc1cc(OC)cc(C(=O)Nc2ccccc2-c2nnn(CC(=O)Nc3cc(C)on3)n2)c1	n	n	n	n	n	x
Cc1cc(C(C#N)c2ccccc2F)n2ncnc2n1 (centres undefined)	n	n	n	55.4	n	n
CC1(C)Cc2nc3sc4c(SCC(=O)O)ncnc4c3cc2CO1	n	n	n	76	n	n
O=C(N/N=C/c1cccs1)c1cc(-c2ccc3ccccc3c2)n[nH]1	n	n	n	n	n	n
CC(Sc1ccc2nnc(-c3ccc(F)cc3)n2n1)C(=O)O (centres undefined)	n	n	n	51.4	n	n
SMILES	LANA-H2A inh	GSK3beta inhib	STK33 kinase inh	GSK3A inh	Lipid droplet	TAG inh
CSc1ccc(Cl)c(C(=O)N2CCN(c3ncccn3)CC2)c1	n	x	n	n	x	n
COc1ccc(C(=O)OCC(=O)NC(C)CCc2ccccc2)cc1 (centres undefined)	n	n	n	n	n	x
Cc1ccc(NC(=O)COC(=O)c2cc(Cl)ccc2Cl)c(Br)c1	n	n	26	n	n	n
CNC(=S)N(CCCO)Cc1cc2cc3c(cc2[nH]c1=O)OCO3	n	n	n	n	n	x
CC(C)C(=O)NC(c1ccc(N(C)C)cc1)c1c(O)ccc2ccccc12 (centres undefined)	27	n	n	n	n	n
Cc1c(/C=N/NC(=O)c2cccnc2)c2ccccc2n1Cc1ccccc1	11.8	n	n	n	n	x
CC(C)c1ccc(S(=O)(=O)N2CCN(C(=O)n3ccnc3)CC2)cc1	n	x	n	n	x	n
O=C(Nc1ccccc1C(=O)O)c1cccc(NC(=O)c2ccccc2Br)c1	n	n	n	n	n	n
NC(=S)N/N=C/c1ccc(-n2nncc2-c2ccc(Cl)cc2)cc1	n	n	n	n	n	x
Cc1cccc2cc(C3CC(c4cccs4)=NN3C(=O)CCC(=O)O)c(Cl)nc12 (centres undefined)	n	n	n	n	n	x
CCCCCc1cc(=O)oc2c(C(CCN3CCCCC3)c3ccc(OC)cc3)c(OC)cc(OC)c12 (centres undefined)	n	n	n	n	n	111.2
COC(=O)C1=C(N)Oc2cc(C)n(Cc3ccccc3)c(=O)c2C1c1ccccc1 (centres undefined)	n	n	n	n	n	n
N/C(=N\OC(=O)C1CCCCC1)c1cccc([N+](=O)[O-])c1	15	n	n	n	x	x
Cc1ccc(OCc2nnc(SC(C)C(=O)O)n2Cc2ccccc2)cc1 (centres undefined)	10.7	n	n	n	n	n
CCN(CC)c1ccc(N=Cc2ccc([N+](=O)[O-])o2)cc1	n	n	n	n	n	52
CCN(CC)S(=O)(=O)c1ccc(C(=O)N2CCN=C2SCc2cccnc2)cc1	26	n	n	n	n	n
COC(=O)CN(c1ccc(C)cc1)S(=O)(=O)c1ccc(F)cc1	n	n	n	n	n	n
Cc1[nH]c2ccccc2c1/C=N/Nc1nc(Nc2ccccc2)nc(N2CCOCC2)n1	n	n	n	n	x	n
CCSc1ccc2nnc(-c3ccc(F)cc3)n2n1	n	-76.2	n	81.7	n	x
O=C(Nc1ccccc1Cl)c1cccc(NC(=O)c2cccs2)c1	38	n	n	n	n	n
Cc1cc(C(F)(F)F)nn1CC(=O)Nc1cccnc1	n	n	n	n	x	n
CCOC(=O)C1=C(CSc2nc(-c3ccccc3)ccc2C#N)OC(N)=C(C#N)C1c1ccccc1 (centres undefined)	198.1	n	n	n	n	n
CN=C(Nc1cc(C)nn1-c1ccccc1)c1ccccc1	n	n	n	n	n	x
CC(C)[C@H](NC(=O)c1c(F)cccc1F)C(=O)OCC(=O)NC(=O)NC1CCCC1	14	n	n	n	n	n
O=C(Nc1ccccc1Cl)c1cccc(NC(=O)C2CCCC2)c1	n	n	n	n	n	n
COCCN(Cc1cc2cc(C)ccc2n2nnnc12)C(=S)Nc1ccc(C)cc1	n	n	n	n	n	n
COc1ccc(C2=CC(c3cc(OC)c(OC)c(OC)c3)NC(=S)N2)cc1 (centres undefined)	20	n	n	n	n	n
O=C(C(=O)c1ccc(O)cc1)c1ccccc1	n	n	n	n	n	x
